Experimental data from ChEMBL document CHEMBL1121964, “Potential neuroleptic agents. 2,6-Dialkoxybenzamide derivatives with potent dopamine receptor blocking activities” (J Med Chem, 1982).

Legend:
[1] = The acute toxicity was assessed after (ip) administration in male Sprague-Dawley rats; type: organism-based; conditions: rat, in vivo
Rattus norvegicus [2] = test: The dosage at which 50% of the animals were cataleptic was measured after (ip) administration in male Sprague-Dawley rats; type: functional
Procedure, shortened: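 Eight rats per dose level were tested. Both forelimbs were placed on a 7-cm-high horizontal bar, and failure to step off within 60 s counted as cataleptic. Testing was done 1, 2, 4, 8 and 24 h post-dose. ED50 with 95% confidence interval came from probit analysis of each compound's peak cataleptic effect.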

Rattus norvegicus [3] = test: In vivo blocking of apomorphine induced stereotypies following 1 mg/kg i.p. in rats after 60 min.; type: functional; conditions: ip, 1 h, route intraperitoneal
Procedure, shortened: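 Male Sprague-Dawley rats (250-300 g) received test compound ip in saline or water 60 min before sc apomorphine 1 mg/kg given into the neck. Stereotypy strength was scored at 5, 20, 40 and 60 min. It was derived by Theil's method with Sen's correction for ties, with a 90% confidence interval.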

Rattus norvegicus [4] = test: In vivo blocking of apomorphine induced hyperactivity following 1 mg/kg i.p. in rats after 60 min.; type: functional; conditions: ip, 1 h, route intraperitoneal
Procedure, shortened: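 Male Sprague-Dawley rats (250-300 g) were dosed ip with test compound in saline or water 60 min before apomorphine 1 mg/kg sc into the neck. Behavior was scored at 5, 20, 40 and 60 min. It was calculated by Theil's method with Sen's tie correction, with a 90% confidence interval.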

Compound | LD50 [1] [µmol/kg] | ED50 (Rattus norvegicus [2]) [µmol/kg] | ED50 (Rattus norvegicus [3]) [µmol/kg] | ED50 (Rattus norvegicus [4]) [µmol/kg]
CCN1CCC[C@H]1CNC(=O)c1c(OC)ccc(Br)c1OC.Cl | 794 | 24.5 |  | 
CCN1CCC[C@H]1CNC(=O)c1c(OC)ccc(Cl)c1OC.Cl | ~826 |  | 11.7 | 5.6
CCOc1ccc(Br)c(OCC)c1C(=O)NC[C@@H]1CCCN1CC.Cl | 206 | 8.9 | 1.9 | 0.47
CCN1CCC[C@@H]1CNC(=O)c1c(OC)ccc(Br)c1OC |  |  | > 196 | 120
CCN1CCC[C@@H]1CNC(=O)c1c(OC)c(Br)cc(Br)c1OC | 159 |  | > 82 | 13.1
CCN1CCCC1CNC(=O)c1c(OC)c(Cl)cc(Br)c1OC (stereo not drawn) | 206 | 5 | 7.3 | 3.9
CCN1CCCC1CNC(=O)c1c(OC)c(Cl)cc(Cl)c1OC (stereo not drawn) | 224 | 16.8 | 5.4 | 3.1
CCN1CCC[C@H]1CNC(=O)c1c(OC)c(Br)cc(Br)c1OC |  | 5.3 | 2.1 | 0.44
CCN1CCCC1CNC(=O)c1c(Cl)cccc1Cl (stereo not drawn) |  |  | > 80 | > 80
CCN1CCCC1CNC(=O)c1c(OC)ccc(Cl)c1OC (stereo not drawn) |  |  | 42.7 | 30.8
CCN1CCCC1CNC(=O)c1c(OC)c(Br)cc(Br)c1OC.Cl (stereo not drawn) | 177 | 8.2 | 4.6 | 1.15
CCOc1cccc(OCC)c1C(=O)NCC1CCCN1CC (stereo not drawn) |  |  | > 40 | 23.4
CCOc1ccc(Cl)c(OCC)c1C(=O)NCC1CCCN1CC (stereo not drawn) |  | 31 | 7.2 | 2.8
CCN1CCCC1CNC(=O)c1c(OC)ccc(Br)c1OC.Cl (stereo not drawn) | 817 | 47 | 21.3 | 12.8
CCN1CCCC1CNC(=O)c1c(OC(C)C)cccc1OC(C)C.Cl (stereo not drawn) | ~160 |  | > 80 | > 80
COc1ccc(Br)c(OC)c1C(=O)NCC1CCCN1 (stereo not drawn) |  |  | 100 | 47
CCN(CC1CCCN1CC)C(=O)c1c(OC)c(Br)cc(Br)c1OC (stereo not drawn) |  |  | > 80 | > 80
CCOc1ccc(Br)c(OCC)c1C(=O)NCC1CCCN1CC (stereo not drawn) |  | 15.7 | 4.7 | 1.1
O=C(CCCN1CCC(O)(c2ccc(Cl)cc2)CC1)c1ccc(F)cc1 [HALOPERIDOL] |  | 0.67 | 0.27 | 0.29
CCN1CCCC1CNC(=O)c1cc(S(N)(=O)=O)ccc1OC (stereo not drawn) [SULPIRIDE] |  | 161 | 212 | 65.6
